Laboratory results published in the EternaBench riboswitch data.

Tested on: MS2 coat protein
Test: apparent Kd, MS2 coat protein; higher = weaker binding; RNA-MaP array; tryptophan 2.4 mM where present
Procedure, shortened: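 Stalled E. coli RNA polymerase transcribed the designs on Illumina sequencing-chip clusters. SNAP-549-labelled MS2 coat protein was titrated from 0.7 or 1.5 nM, doubling to 3 µM, without and then with constant ligand, in 100 mM Tris-HCl pH 7.5, 80 mM KCl, 4 mM MgCl2, BSA, DTT, yeast tRNA and Tween-20. Per-cluster binding curves were fitted to green signal normalised to red-channel RNA signal and control-cluster median Fmax. The apparent Kd is the median of the filtered fits.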

[1] = designed as: ON switch for tryptophan, no ligand
[2] = ligand present: tryptophan, designed as: ON switch for tryptophan
[3] = designed as: OFF switch for tryptophan, no ligand
[4] = ligand present: tryptophan, designed as: OFF switch for tryptophan

| Sequence | apparent Kd [1] [nM] | apparent Kd [2] [nM] | apparent Kd [3] [nM] | apparent Kd [4] [nM] |
| --- | --- | --- | --- | --- |
| AAUAAUAGGUGAUCCUGACGAGUGGCAUAACGAGGACCGGUACGGCCGCCACUCGAACAUGAGGAUCACCCAUGUAGCCACUCGA | 312 | 393 |  |  |
| AAUACCGGAUCGGCCGCCACUGGUUGGCCCUGUGUACAUGAGGAUCACCCAUGUCCAUCCCAAGCCAGGACCGGGAUCUUUGUGU | 16.7 | 10.1 |  |  |
| AAUCGUAAGGCGGCCGCCACUACACAUGAGGAUCACCCAUGUCUCGCAGGCUUGCGUUGGGAUAGUAGGACCGGGCCAGUAAUAA |  |  | 25.1 | 21.8 |
| AAUGUAUGGCACAUGAGGAUCACCCAUGUGCGAGGACCGGUACGGCCGCCACUCGGUCGUGGGUUCUUAUUACUAUACAUUAAUG |  |  | 10.7 | 12.3 |
| ACAUGAGGAUCACCCAUGUUAAACAGGGUGCGAGGACCGGUACGGCCGCCACUCGGACAUUAUUACGAGUGAAUGGUAACGAUGU |  |  | 19.9 | 20 |
| ACAUGUUGGUGGUAUCUACGAAGGCGGAAACGAGGACCGGUACGGCCGCCACUCGGCGACAUGAGGAUCACCCAUGUGGUUAAAA |  |  | 52.6 | 27.5 |
| ACAUUGCGCUCGGCCGCCACUGCCUUAUGAUUAUAAGGAUUAAUGAACAUGAGGAUCACCCAUGUCAGGACCGGGAGCGAACCAU | 13.7 | 13.4 |  |  |
| ACCUGCGUUUGUUUCUUUCUGACGCAGGUUCGAGGACCGGUACGGCCGCCACUCGGACAUGAGGAUCACCCAUGUUUGAAAUGGG |  |  | 253 | 227 |
| AGAGCAUUGACGGCCGCCACUCGUGUCACAUGAGGAUCACCCAUGUGAUGGGUGAUAGCCCGGUUGAGGACCGGGUCAAUGCUCA | 13.7 | 19.2 |  |  |
| AGAUUCGACACGGCCGCCACUCGUGGUGGAUUACCUAGUGUCGAACAUGAGGAUCACCCAUGUACGAGGACCGGGUGUUGAGUCU |  |  | 75 | 200 |
| AGAUUCGACACGGCCGCCACUUGUGGUGGAUUAUCCUAUGUCGAACAUGAGGAUCACCCAUGUACAAGGACCGGGUGUUGAGUCU |  |  | 401 | 119 |
| AGCCACUCGAGUGAUCCUCACGAGUGGCAACGAGGACCGGUACGGCCGCCACUCGAAUAACAUGAGGAUCACCCAUGUUUAUAAU | 93.2 | 96.2 |  |  |
| AGCCGGAUUACGGCCGCCACUGUAGACGUGACGAAAGUCGCGUCAACAUGAGGAUCACCCAUGUACAGGACCGGGUGGUCAGGCG | 173 | 41.2 |  |  |
| AGUCACUCGAGGUGAUCUGACGAGUGGCAACGAGGACCGGUACGGCCGCCACUCGAAUAAACAUGAGGAUCACCCAUGUACAAAU | 213 | 196 |  |  |
| AUAAAUAAGGCGGCCGCCACUAAUAUAUUAAUAUUUUAUAUCCGACAUGAGGAUCACCCAUGUGGUAGGACCGGGCCAAUAAUUA | 26.2 | 25.8 |  |  |
| AUCUUUGGCGAUCUGGGAAAACCAGAUCGACGAGGACCGGUACGGCCGCCACUCGUGUAUAAUAUACAUGAGGAUCACCCAUGUA | 47.5 | 30.5 |  |  |
| AUGGUCGACGAUCUGCGAAAAGCAGAUCGACGAGGACCGGUACGGCCGCCACUCGUGUUUAUUUAACAUGAGGAUCACCCAUGUA | 80.2 | 22.3 |  |  |
| CACGCACGAUCGGCCGCCACUCAUGUAGCUUACAUGAGGAUCACCCAUGUAUUUUCUUUCUUUUAGAGGACCGGGAUCGUGCGUG | 24.9 | 16.5 |  |  |
| CAUAUAUAAGCGGCCGCCACUUACUCAUGAGGUAACAACAUGAGGAUCACCCAUGUUUGAGGAUCAAGGACCGGGCUUAUAUAUG | 28.3 | 18.3 |  |  |
| CCUAUGCAGUCGGCCGCCACUGAGUCCUCAAUAAUAAAUUAAUAAACAUGAGGAUCACCCAUGUACAGGACCGGGACUGUAUAGG |  |  | 314 | 373 |

| Sequence | apparent Kd [1] [nM] | apparent Kd [2] [nM] | apparent Kd [3] [nM] | apparent Kd [4] [nM] |
| --- | --- | --- | --- | --- |
| CGAAUAUAGACGGCCGCCACUCUACAAACAUGAGGAUCACCCAUGUUCACAUAGUGGAAACACAUGAGGACCGGGUCAUAGGCAU | 18.5 | 14 |  |  |
| CGAUAUAUAGCGGCCGCCACUUACUCAUGAGGUAACAACAUGAGGAUCACCCAUGUUUGAGGAUCAAGGACCGGGCUAUGUAUCG | 27.4 | 18 |  |  |
| CGCCACAUGAGGAUCACCCAUGUCUUGGCGCGAGGACCGGUACGGCCGCCACUCGCGUUUCAGUGAGCGCAUGCGUCCUUGGUAU |  |  | 18.3 | 26.1 |
| CUAAUUAAAUCGGCCGCCACUUACUCAUGAGGUAACAACAUGAGGAUCACCCAUGUUUGAGGAUCAAGGACCGGGAUUUAAUUAG | 28.9 | 18.2 |  |  |
| CUACAUUUGUAGAAACCGGUCAACAAUAAUCGAGGACCGGUACGGCCGCCACUCGAUGUGAAAUACACAUGAGGAUCACCCAUGU | 15.9 | 16.9 |  |  |
| CUACAUUUGUAGAAACCGGUCACCGUUACUCGAGGACCGGUACGGCCGCCACUCGUGUCACGUGAUACAUGAGGAUCACCCAUGU | 37.4 | 31.3 |  |  |
| CUAUAAGUACCGGUCCUCAGAUCCUCAUGACGAGGACCGGUACGGCCGCCACUCGAAACAUGAGGAUCACCCAUGUAAUAAUACC |  |  | 35.5 | 19.9 |
| CUAUAUAUAGCGGCCGCCACUUACUCAUGAGGUAACAACAUGAGGAUCACCCAUGUUUGAGGAUCAAGGACCGGGCUAUAUAUAG | 28.2 | 16.7 |  |  |
| CUAUAUUUAUCGGCCGCCACUUACUCAUGAGGUAACAACAUGAGGAUCACCCAUGUUUGAGGAUCAAGGACCGGGAUAAAUAUAG | 27.8 | 16.3 |  |  |
| CUAUGUAUAUAUGCGAAAGCUACGUGUUGACGAGGACCGGUACGGCCGCCACUCGACAUGAGGAUCACCCAUGUAAUAUAUAUAG | 200 | 62.7 |  |  |
| CUGCCUGCCUCACAUGAGGAUCACCCAUGUCGAGGACCGGUACGGCCGCCACUCGUCGUCGGUAAUACAGGCAUUGAAUAAUAUA |  |  | 10.3 | 37.5 |
| GAGUAGUAGACGGCCGCCACUAAACAUGAGGAUCACCCAUGUAGUGAUCCGUUACCUAGCGUAGAUAGGACCGGGUCAGAUAGUA |  |  | 26 | 29.2 |
| GAUAUGGAAACAUGUCAGAUCCUUACCGGUCGAGGACCGGUACGGCCGCCACUCGGAAAUAUUGUACAUGAGGAUCACCCAUGUA |  |  | 13.7 | 14.5 |
| GCAUCCUAGUCGGCCGCCACUGCAACAUGAGGAUCACCCAUGUCUGUAUGUGAUCCAUGCAGUAGCAGGACCGGGACUAGGAUGC | 501 | 130 |  |  |
| GCAUCCUAGUCGGCCGCCACUGCACGAUCAGUGGCAGAUCGUCAACAUGAGGAUCACCCAUGUAGCAGGACCGGGACUAGGAUGC | 17.6 | 24.6 |  |  |
| GCAUCCUAGUCGGCCGCCACUGCAUGUAGGCAGUGCUGCUACAAACAUGAGGAUCACCCAUGUAGCAGGACCGGGACUAGGAUGC | 15 | 13.1 |  |  |
| GGAGCUACGUCGGCCGCCACUAGCGGAUAUUACGUGUACAUGAGGAUCACCCAUGUAAUACGGUUUAGGACCGGGACGUAGCUCC |  |  | 17.3 | 16.5 |
| GGAUAGGACACGGCCGCCACUGCCUAGGAUACUAGCAACAUUUGGGUACAUGAGGAUCACCCAUGUAGGACCGGGUGUCCUAUCG |  |  | 49.2 | 53.9 |
| GGAUCAGGAUCGGCCGCCACUGAUAGUGAUCCAACGACAUGAGGAUCACCCAUGUACAUUUUAAUCAGGACCGGGAUCAAGUUCC |  |  | 129 | 209 |
| GGUAUAUAGGCGGCCGCCACUGAUUUUCAUAUAUAUAUAACAUGAGGAUCACCCAUGUAGAUAUACAGGACCGGGCCUAUAUAUU | 14.9 | 12.8 |  |  |
